Reference: ChEMBL document CHEMBL5705888, “Substrate specificity and inhibitors of LRRK2, a protein kinase mutated in Parkinson's disease” (Biochem J, 2009)

Columns and labels:
[1] = target: Casein kinase 2 (Homo sapiens) (UniProt P67870+P68400+P19784+Q8NEV1); assay: Inhibition of CK2 (unknown origin) at 10 uM incubated for 30 mins in presence of [gamma-33P]ATP by multidrop micro reagent based assay relative to control; values are per cent of control
[2] = target: Mitogen-activated protein kinase 3 (Homo sapiens) (UniProt P27361); assay: Inhibition of ERK1 (unknown origin) at 10 uM incubated for 30 mins in presence of [gamma-33P]ATP by multidrop micro reagent based assay relative to control; values are per cent of control
[3] = target: Serine/threonine-protein kinase pim-3 (Homo sapiens) (UniProt Q86V86); assay: Inhibition of PIM3 (unknown origin) at 10 uM incubated for 30 mins in presence of [gamma-33P]ATP by multidrop micro reagent based assay relative to control; values are per cent of control
[4] = target: MAP/microtubule affinity-regulating kinase 3 (Homo sapiens) (UniProt P27448); assay: Inhibition of MARK3 (unknown origin) at 10 uM incubated for 30 mins in presence of [gamma-33P]ATP by multidrop micro reagent based assay relative to control; values are per cent of control
Sequence of MAP/microtubule affinity-regulating kinase 3 (Homo sapiens) (P27448 whole entry, looked up): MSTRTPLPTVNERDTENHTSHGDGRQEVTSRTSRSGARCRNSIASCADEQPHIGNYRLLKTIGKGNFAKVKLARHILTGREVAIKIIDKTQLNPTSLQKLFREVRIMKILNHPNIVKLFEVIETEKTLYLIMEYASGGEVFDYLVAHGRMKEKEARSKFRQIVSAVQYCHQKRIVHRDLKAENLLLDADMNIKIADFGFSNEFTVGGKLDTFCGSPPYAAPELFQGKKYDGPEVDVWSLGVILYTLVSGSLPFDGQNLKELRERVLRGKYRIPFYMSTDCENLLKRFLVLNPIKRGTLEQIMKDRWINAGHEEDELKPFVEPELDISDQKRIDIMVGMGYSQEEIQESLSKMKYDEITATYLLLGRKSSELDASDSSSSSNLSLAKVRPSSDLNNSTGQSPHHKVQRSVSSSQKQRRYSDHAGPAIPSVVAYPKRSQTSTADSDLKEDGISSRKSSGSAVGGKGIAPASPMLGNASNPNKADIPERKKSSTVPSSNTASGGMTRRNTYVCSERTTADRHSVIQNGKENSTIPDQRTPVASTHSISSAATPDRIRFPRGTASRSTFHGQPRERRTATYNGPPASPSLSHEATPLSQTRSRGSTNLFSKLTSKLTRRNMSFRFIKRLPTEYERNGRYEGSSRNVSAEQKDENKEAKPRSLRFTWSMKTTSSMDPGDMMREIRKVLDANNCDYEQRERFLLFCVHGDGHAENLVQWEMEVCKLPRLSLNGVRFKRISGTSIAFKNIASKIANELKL

[5] = target: T1, Ephrin type-B receptor 3 (Homo sapiens) (UniProt P54753); assay: Inhibition of EPH-B3 (unknown origin) at 10 uM incubated for 30 mins in presence of [gamma-33P]ATP by multidrop micro reagent based assay relative to control; values are per cent of control
T1 sequence (whole entry): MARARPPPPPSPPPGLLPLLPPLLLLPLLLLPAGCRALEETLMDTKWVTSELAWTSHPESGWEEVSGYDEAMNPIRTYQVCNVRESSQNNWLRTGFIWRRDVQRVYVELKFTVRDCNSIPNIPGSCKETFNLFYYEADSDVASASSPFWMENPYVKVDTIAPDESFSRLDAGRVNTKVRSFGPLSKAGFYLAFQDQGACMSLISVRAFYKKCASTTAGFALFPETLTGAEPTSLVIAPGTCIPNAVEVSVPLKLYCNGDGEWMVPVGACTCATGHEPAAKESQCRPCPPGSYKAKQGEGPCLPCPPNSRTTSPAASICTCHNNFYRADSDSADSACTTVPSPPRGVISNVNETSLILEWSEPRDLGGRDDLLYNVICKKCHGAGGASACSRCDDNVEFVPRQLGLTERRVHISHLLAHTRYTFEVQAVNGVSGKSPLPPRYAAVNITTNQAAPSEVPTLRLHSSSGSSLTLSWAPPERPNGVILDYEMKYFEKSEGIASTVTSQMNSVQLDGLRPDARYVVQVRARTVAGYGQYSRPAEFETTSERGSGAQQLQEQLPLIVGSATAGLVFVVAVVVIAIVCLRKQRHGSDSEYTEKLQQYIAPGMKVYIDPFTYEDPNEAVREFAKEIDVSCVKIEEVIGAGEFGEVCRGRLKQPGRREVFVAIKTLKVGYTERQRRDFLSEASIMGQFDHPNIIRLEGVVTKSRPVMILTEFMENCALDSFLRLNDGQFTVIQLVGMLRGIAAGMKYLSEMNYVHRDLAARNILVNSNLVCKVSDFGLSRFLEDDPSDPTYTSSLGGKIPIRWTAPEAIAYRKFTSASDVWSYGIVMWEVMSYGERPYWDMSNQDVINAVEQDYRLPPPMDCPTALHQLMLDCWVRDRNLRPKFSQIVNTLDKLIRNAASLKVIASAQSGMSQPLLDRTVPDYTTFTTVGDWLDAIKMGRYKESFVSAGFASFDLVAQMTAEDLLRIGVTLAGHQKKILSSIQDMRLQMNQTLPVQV

[6] = target: Tyrosine-protein kinase BTK (Homo sapiens) (UniProt Q06187); assay: Inhibition of BTK (unknown origin) at 10 uM incubated for 30 mins in presence of [gamma-33P]ATP by multidrop micro reagent based assay relative to control; values are per cent of control
Sequence of Tyrosine-protein kinase BTK (Homo sapiens) (Q06187 whole entry): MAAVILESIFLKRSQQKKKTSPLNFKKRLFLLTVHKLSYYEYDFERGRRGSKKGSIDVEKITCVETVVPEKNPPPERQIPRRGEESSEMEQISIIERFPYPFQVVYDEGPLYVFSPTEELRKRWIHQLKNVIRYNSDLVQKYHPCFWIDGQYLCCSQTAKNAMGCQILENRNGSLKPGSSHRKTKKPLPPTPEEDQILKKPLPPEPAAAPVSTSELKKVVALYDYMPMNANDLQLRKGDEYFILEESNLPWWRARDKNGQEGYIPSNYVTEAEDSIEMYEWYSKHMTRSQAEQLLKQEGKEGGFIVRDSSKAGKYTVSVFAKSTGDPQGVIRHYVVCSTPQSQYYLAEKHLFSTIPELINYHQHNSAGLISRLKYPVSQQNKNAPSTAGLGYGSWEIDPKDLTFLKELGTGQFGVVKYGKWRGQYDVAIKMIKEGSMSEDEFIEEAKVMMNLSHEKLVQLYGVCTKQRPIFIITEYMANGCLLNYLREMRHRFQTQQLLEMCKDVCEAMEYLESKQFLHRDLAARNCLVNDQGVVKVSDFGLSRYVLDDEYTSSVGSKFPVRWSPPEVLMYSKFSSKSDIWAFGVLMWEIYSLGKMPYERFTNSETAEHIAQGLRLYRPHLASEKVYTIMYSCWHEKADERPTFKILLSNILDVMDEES

[7] = target: Myosin light chain kinase, smooth muscle (Homo sapiens) (UniProt Q15746); assay: Inhibition of SmMLCK (unknown origin) at 0.1 uM incubated for 30 mins in presence of [gamma-33P]ATP by multidrop micro reagent based assay relative to control
Sequence of Myosin light chain kinase, smooth muscle (Homo sapiens) (Q15746 whole entry): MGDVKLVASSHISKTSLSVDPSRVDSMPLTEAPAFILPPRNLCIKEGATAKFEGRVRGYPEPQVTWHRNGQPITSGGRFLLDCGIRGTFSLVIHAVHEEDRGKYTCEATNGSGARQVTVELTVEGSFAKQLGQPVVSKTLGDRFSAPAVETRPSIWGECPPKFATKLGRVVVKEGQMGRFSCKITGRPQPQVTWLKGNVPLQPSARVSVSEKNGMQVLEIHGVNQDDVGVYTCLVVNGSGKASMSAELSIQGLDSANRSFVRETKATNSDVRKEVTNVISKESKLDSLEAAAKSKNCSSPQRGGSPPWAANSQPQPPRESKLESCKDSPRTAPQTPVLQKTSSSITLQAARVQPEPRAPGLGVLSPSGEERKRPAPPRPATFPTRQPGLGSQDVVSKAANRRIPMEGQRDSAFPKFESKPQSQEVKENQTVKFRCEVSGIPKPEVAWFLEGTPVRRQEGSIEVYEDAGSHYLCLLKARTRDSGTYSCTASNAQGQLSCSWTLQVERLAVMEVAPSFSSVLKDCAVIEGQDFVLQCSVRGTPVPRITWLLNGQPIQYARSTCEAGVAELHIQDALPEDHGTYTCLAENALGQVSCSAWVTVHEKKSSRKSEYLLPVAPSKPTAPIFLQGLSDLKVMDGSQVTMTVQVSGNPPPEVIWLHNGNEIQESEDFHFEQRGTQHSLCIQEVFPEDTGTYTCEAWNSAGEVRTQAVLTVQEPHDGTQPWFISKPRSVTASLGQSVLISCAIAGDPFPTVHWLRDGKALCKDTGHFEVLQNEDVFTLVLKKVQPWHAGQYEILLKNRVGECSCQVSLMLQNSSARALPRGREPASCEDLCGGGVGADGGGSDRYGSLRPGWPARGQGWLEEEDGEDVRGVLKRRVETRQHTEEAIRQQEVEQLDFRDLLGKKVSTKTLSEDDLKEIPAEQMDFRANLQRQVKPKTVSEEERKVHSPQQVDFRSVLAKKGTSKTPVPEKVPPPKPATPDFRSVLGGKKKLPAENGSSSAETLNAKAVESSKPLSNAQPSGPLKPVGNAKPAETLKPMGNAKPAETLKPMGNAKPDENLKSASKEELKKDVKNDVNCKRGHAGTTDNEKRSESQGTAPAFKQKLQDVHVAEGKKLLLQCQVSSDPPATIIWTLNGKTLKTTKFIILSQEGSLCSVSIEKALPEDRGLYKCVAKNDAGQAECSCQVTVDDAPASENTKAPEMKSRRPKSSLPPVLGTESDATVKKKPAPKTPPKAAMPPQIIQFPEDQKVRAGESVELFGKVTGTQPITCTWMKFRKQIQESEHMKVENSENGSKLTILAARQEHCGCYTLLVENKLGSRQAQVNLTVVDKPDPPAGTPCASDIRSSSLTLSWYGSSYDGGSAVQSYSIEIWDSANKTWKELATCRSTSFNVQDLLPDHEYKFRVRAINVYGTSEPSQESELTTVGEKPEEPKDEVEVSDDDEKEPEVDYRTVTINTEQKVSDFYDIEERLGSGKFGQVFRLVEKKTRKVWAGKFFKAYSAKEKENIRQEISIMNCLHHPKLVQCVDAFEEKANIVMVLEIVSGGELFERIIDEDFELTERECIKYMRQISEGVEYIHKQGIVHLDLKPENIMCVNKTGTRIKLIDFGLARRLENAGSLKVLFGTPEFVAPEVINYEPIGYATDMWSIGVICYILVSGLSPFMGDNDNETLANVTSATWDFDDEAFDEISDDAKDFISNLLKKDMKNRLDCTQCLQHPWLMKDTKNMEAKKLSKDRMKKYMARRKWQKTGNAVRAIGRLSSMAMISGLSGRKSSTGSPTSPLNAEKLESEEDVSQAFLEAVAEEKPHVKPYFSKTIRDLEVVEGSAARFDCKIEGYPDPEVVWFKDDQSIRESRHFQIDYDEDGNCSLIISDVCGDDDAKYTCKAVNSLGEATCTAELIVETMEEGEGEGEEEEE
Method in brief: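 Single-concentration screen across a panel of 85 protein kinases. Activity is expressed as a percentage of control incubations run without inhibitor.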

[8] = target: T2, Mitogen-activated protein kinase kinase kinase kinase 2 (Homo sapiens) (UniProt Q12851); assay: Inhibition of GCK (unknown origin) at 0.1 uM incubated for 30 mins in presence of [gamma-33P]ATP by multidrop micro reagent based assay relative to control
T2 sequence (whole entry): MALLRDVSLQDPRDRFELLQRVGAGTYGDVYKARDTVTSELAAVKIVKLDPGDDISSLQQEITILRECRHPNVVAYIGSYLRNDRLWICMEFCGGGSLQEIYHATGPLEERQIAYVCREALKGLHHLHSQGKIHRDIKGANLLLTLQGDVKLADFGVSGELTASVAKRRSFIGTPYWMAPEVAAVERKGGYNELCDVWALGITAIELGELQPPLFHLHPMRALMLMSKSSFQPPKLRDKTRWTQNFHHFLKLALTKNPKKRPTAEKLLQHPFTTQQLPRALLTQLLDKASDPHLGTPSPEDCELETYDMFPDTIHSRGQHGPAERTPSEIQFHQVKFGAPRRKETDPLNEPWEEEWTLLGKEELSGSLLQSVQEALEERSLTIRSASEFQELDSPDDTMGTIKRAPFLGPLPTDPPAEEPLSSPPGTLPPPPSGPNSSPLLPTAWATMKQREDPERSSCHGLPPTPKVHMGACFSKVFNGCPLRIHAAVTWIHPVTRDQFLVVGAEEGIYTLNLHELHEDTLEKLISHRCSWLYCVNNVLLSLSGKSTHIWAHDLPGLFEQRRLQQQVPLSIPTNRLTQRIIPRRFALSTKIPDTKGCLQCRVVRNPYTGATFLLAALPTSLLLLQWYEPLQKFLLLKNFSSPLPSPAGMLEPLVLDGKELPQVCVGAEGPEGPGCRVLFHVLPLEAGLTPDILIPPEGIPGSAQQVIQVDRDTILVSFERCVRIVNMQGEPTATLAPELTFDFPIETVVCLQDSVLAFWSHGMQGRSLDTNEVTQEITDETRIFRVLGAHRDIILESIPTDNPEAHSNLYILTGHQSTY

[9] = target: Rho-associated protein kinase 2 (Homo sapiens, UniProt O75116); assay: Inhibition of His6-tagged ROCK2 (2 to 543 residues) (unknown origin) using peptide as substrate incubated for 15 mins in presence of ATP by immunoblotting analysis
Sequence of Rho-associated protein kinase 2 (O75116 whole entry, the tested form may be a part): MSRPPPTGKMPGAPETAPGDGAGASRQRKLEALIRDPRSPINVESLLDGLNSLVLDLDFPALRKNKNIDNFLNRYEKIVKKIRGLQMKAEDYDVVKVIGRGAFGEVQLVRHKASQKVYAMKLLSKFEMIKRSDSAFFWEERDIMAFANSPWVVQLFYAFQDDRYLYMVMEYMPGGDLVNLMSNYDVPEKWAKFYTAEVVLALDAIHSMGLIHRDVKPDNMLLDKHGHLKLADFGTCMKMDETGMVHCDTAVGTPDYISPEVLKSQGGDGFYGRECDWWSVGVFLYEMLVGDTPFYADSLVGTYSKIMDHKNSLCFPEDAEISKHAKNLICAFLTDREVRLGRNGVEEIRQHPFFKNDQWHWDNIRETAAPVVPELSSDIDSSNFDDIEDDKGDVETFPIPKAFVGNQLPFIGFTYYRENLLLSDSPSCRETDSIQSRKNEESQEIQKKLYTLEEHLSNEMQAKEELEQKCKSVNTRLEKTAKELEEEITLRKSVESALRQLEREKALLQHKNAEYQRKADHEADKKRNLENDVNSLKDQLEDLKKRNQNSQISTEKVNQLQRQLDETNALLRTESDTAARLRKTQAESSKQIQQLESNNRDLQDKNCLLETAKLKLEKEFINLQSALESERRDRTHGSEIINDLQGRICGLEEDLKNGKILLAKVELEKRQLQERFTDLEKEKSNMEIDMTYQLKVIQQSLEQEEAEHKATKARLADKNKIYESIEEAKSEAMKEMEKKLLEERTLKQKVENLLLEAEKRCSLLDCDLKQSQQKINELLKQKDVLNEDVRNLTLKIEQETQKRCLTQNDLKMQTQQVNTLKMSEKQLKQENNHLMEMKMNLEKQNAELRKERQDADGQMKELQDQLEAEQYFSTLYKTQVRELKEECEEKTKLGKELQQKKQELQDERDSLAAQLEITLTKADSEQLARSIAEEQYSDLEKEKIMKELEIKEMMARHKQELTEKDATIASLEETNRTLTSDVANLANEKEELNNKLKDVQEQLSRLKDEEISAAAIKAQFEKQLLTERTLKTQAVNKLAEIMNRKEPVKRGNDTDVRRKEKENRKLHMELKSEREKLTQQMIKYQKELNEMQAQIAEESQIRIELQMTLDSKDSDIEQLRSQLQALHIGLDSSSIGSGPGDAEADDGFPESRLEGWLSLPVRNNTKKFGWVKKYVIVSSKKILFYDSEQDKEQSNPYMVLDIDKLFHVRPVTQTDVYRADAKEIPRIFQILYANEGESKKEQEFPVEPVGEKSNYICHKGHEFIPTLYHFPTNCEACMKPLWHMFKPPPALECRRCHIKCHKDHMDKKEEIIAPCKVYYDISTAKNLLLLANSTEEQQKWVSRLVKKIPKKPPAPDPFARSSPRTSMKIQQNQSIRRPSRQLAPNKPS

## C[C@@H](N)[C@H]1CC[C@H](C(=O)Nc2ccncc2)CC1
[1]
  residual activity: 85%
[2]
  residual activity: 92%
[3]
  residual activity: 87%
[4]
  residual activity: 105%

## O=S(=O)(c1cccc2cnccc12)N1CCCNCC1 [FASUDIL]
[5]
  residual activity: 65%
[6]
  residual activity: 112%

## CCN(CC)CCNC(=O)c1c(C)[nH]c(/C=C2\C(=O)Nc3ccc(F)cc32)c1C
[7]
  inhibition: 49%
[8]
  inhibition: 45%

## CC1=C(C(=O)Nc2cc3cn[nH]c3cc2F)C(c2ccc(C(F)(F)F)cc2)CC(=O)N1 (centres undefined)
[9]
  IC50: 63 nM
